Experiments:
HL-60 [1] = assay: Cell cycle arrest in human HL60 cells assessed as accumulation at G0/G1 phase at 20 nM after 24 hrs by propidium iodide based flow cytometry analysis (reference value: 50.6 %); format: functional
HL-60 [2] = assay: Cell cycle arrest in human HL60 cells assessed as accumulation at G0/G1 phase at 20 nM after 48 hrs by propidium iodide based flow cytometry analysis (reference value: 51.2 %); format: functional
HL-60 [3] = assay: Cell cycle arrest in human HL60 cells assessed as accumulation at Sub G1 phase at 20 nM after 48 hrs by propidium iodide based flow cytometry analysis (reference value: 4 %); format: functional
HL-60 [4] = assay: Cell cycle arrest in human HL60 cells assessed as accumulation at Sub G1 phase at 20 nM after 24 hrs by propidium iodide based flow cytometry analysis (reference value: 2.3 %); format: functional
HL-60 [5] = assay: Cell cycle arrest in human HL60 cells assessed as accumulation at G2/M phase at 20 nM after 48 hrs by propidium iodide based flow cytometry analysis (reference value: 23.9 %); format: functional
HL-60 [6] = assay: Cell cycle arrest in human HL60 cells assessed as accumulation at S phase at 20 nM after 48 hrs by propidium iodide based flow cytometry analysis (reference value: 20.9 %); format: functional
HL-60 [7] = assay: Cell cycle arrest in human HL60 cells assessed as accumulation at S phase at 20 nM after 24 hrs by propidium iodide based flow cytometry analysis (reference value: 22.3 %); format: functional
HL-60 [8] = assay: Cell cycle arrest in human HL60 cells assessed as accumulation at G2/M phase at 20 nM after 24 hrs by propidium iodide based flow cytometry analysis (reference value: 24.8 %); format: functional
HL-60 [9] = assay: Cell cycle arrest in human HL60 cells assessed as accumulation at G2/M phase at 100 nM after 48 hrs by propidium iodide based flow cytometry analysis (reference value: 23.9 %); format: functional
HL-60 [10] = assay: Cell cycle arrest in human HL60 cells assessed as accumulation at G0/G1 phase at 100 nM after 24 hrs by propidium iodide based flow cytometry analysis (reference value: 50.6 %); format: functional
HL-60 [11] = assay: Induction of apoptosis in human HL60 cells assessed as viable cells at 100 nM after 24 hrs using annexin-V-PE/7-AAD staining by flow cytometry analysis (reference value: 90.8 %); format: functional; conditions: HL-60, 24 h, read-out: Activity
HL-60 [12] = assay: Cell cycle arrest in human HL60 cells assessed as accumulation at S phase at 100 nM after 48 hrs by propidium iodide based flow cytometry analysis (reference value: 20.9 %); format: functional
HL-60 [13] = assay: Cell cycle arrest in human HL60 cells assessed as accumulation at G0/G1 phase at 100 nM after 48 hrs by propidium iodide based flow cytometry analysis (reference value: 51.2 %); format: functional
HL-60 [14] = assay: Cytotoxicity against human HL60 cells after 72 hrs by MTS assay; format: functional, cell-based; conditions: HL-60, 72 h
Method in brief: (§1)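 Cells seeded at 600 per well, dosed 24 h later from DMSO stocks over 0.5 nM–10 µM (DMSO 1% final in controls). KB was grown in D-MEM with 10% fetal calf serum; HL60 in complete RPMI. After 72 h, MTS was added for 3 h at 37 °C and A490 read. Inhibition % = (1 − OD treated/OD control) × 100, in triplicate; IC50 runs were in duplicate.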

HL-60 [15] = assay: Cell cycle arrest in human HL60 cells assessed as accumulation at G2/M phase at 100 nM after 24 hrs by propidium iodide based flow cytometry analysis (reference value: 24.8 %); format: functional
HL-60 [16] = assay: Induction of apoptosis in human HL60 cells assessed as early apoptotic cells at 100 nM after 48 hrs using annexin-V-PE/7-AAD staining by flow cytometry analysis (reference value: 14.7 %); format: functional
HL-60 [17] = assay: Induction of apoptosis in human HL60 cells assessed as viable cells at 100 nM after 48 hrs using annexin-V-PE/7-AAD staining by flow cytometry analysis (reference value: 83.9 %); format: functional; conditions: HL-60, 48 h, read-out: Activity
HL-60 [18] = assay: Cell cycle arrest in human HL60 cells assessed as accumulation at S phase at 100 nM after 24 hrs by propidium iodide based flow cytometry analysis (reference value: 22.3 %); format: functional
KB [19] = assay: Cytotoxicity against human KB cells after 72 hrs by MTS assay; format: functional, cell-based; method in brief: as §1
HL-60 [20] = assay: Cell cycle arrest in human HL60 cells assessed as accumulation at Sub G1 phase at 100 nM after 48 hrs by propidium iodide based flow cytometry analysis (reference value: 4 %); format: functional
HL-60 [21] = assay: Induction of apoptosis in human HL60 cells assessed as late apoptotic cells at 100 nM after 24 hrs using annexin-V-PE/7-AAD staining by flow cytometry analysis (reference value: 0.8 %); format: functional
HL-60 [22] = assay: Cell cycle arrest in human HL60 cells assessed as accumulation at Sub G1 phase at 100 nM after 24 hrs by propidium iodide based flow cytometry analysis (reference value: 2.3 %); format: functional
HL-60 [23] = assay: Induction of apoptosis in human HL60 cells assessed as early apoptotic cells at 100 nM after 24 hrs using annexin-V-PE/7-AAD staining by flow cytometry analysis (reference value: 7.5 %); format: functional
KB [24] = assay: Cytotoxicity against human KB cells assessed as growth inhibition at 10 '-6 M after 72 hrs by MTS assay; format: functional; conditions: read-out: GI; method in brief: as §1
Ovis aries [25] = species on record: Ovis aries; assay: Inhibition of sheep brain tubulin polymerization at 2 x 10 '-5 M after 10 mins by turbidimetry
Method in brief: (§2)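 Microtubule protein was purified from sheep brain by two assembly/disassembly cycles (37 °C/0 °C) in 100 mM MES pH 6.6, 1 mM EGTA, 0.5 mM MgCl2. Compound in DMSO (1 µL) was added to 150 µL microtubule solution, incubated 10 min at 37 °C then 5 min at 0 °C, and turbidity read at 350 nm. Single tests were at ~2 × 10^-5 M; IC50 was also expressed relative to deoxypodophyllotoxin IC50.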

HL-60 [26] = assay: Induction of apoptosis in human HL60 cells assessed as late apoptotic cells at 100 nM after 48 hrs using annexin-V-PE/7-AAD staining by flow cytometry analysis (reference value: 0.6 %); format: functional
[27] = Inhibition of sheep brain tubulin polymerization after 10 mins by turbidimetry analysis; design: species or system Ovis aries; method in brief: as §2
Ovis aries [28] = species on record: Ovis aries; assay: Ratio of compound IC50 to DPPT IC50 for sheep brain tubulin; method in brief: as §2
HL-60 [29] = assay: Cytotoxicity against human HL60 cells assessed as growth inhibition after 72 hrs by MTS assay; conditions: HL-60, 72 h

COc1cc([C@@H]2c3cc4c(cc3C[C@H]3COC(=O)[C@@H]32)OCO4)cc(OC)c1OC [DESOXYPODOPHYLLOTOXIN]
Activity (HL-60 [1]): 25.2%
Activity (HL-60 [2]): 23.5%
Activity (HL-60 [3]): 34.1%
Activity (HL-60 [4]): 7.7%
Activity (HL-60 [5]): 29.8%
Activity (HL-60 [6]): 37.7%
Activity (HL-60 [7]): 9.5%
Activity (HL-60 [8]): 57.6%

COc1ccc(/C=C2\Oc3c(cc(OC)c(OC)c3OC)C2=O)cc1N
Activity (HL-60 [9]): 20.8%
Activity (HL-60 [10]): 39%
viability at 0.1 µM (HL-60 [11]): 85.4%
Activity (HL-60 [12]): 22.5%
Activity (HL-60 [13]): 42.6%
IC50 (HL-60 [14]): 0.18 µM
Activity (HL-60 [15]): 28.4%
Activity (HL-60 [16]): 16.4%
viability at 0.1 µM (HL-60 [17]): 81.7%
Activity (HL-60 [18]): 18.7%
IC50 (KB [19]): 0.4 µM
Activity (HL-60 [20]): 14%
Activity (HL-60 [21]): 1.5%
Activity (HL-60 [22]): 13.9%
Activity (HL-60 [23]): 12.1%
inhibition of growth at 1 µM (KB [24]): 98%
inhibition (Ovis aries [25]): 33%
Activity (HL-60 [26]): 1.1%

COc1ccc(-c2oc3c(OC)c(OC)c(OC)c(OC)c3c(=O)c2OC)cc1N
inhibition of growth at 1 µM (KB [24]): 17%

COc1cc(OC)c(/C=C2\Oc3c(OC)c(OC)c(OC)c(O)c3C2=O)cc1N
inhibition of growth at 1 µM (KB [24]): 0%

COc1ccc(-c2cc(=O)c3c(OC)c(OC)c(OC)c(OC)c3o2)cc1N
inhibition of growth at 1 µM (KB [24]): 6%

COc1cc(OC)c(/C=C2\Oc3c(cc(OC)c(OC)c3OC)C2=O)cc1N
inhibition of growth at 1 µM (KB [24]): 0%
inhibition (Ovis aries [25]): 12%

COc1ccc(/C=C2\Oc3c(OC)c(OC)c(OC)c(O)c3C2=O)cc1[N+](=O)[O-]
inhibition of growth at 1 µM (KB [24]): 0%

COc1ccc(-c2oc3c(OC)c(OC)c(OC)c(O)c3c(=O)c2OC)cc1N
Activity (HL-60 [9]): 21.3%
Activity (HL-60 [10]): 40.3%
viability at 0.1 µM (HL-60 [11]): 74.2%
Activity (HL-60 [12]): 26.5%
Activity (HL-60 [13]): 33.1%
IC50 (HL-60 [14]): 0.055 µM
Activity (HL-60 [15]): 33.3%
IC50 [27]: 9 µM
Activity (HL-60 [16]): 41%
viability at 0.1 µM (HL-60 [17]): 56.3%
Activity (HL-60 [18]): 17.5%
Activity (HL-60 [20]): 19.1%
Activity (HL-60 [21]): 2.1%
Activity (HL-60 [22]): 8.9%
Activity (HL-60 [23]): 22.8%
inhibition of growth at 1 µM (KB [24]): 99%
Ratio IC50 (Ovis aries [28]): 4
Activity (HL-60 [26]): 1.9%

COc1ccc(-c2oc3c(OC)c(OC)c(OC)cc3c(=O)c2OC)cc1N
inhibition of growth at 1 µM (KB [24]): 84%

COc1ccc(/C=C2\Oc3c(OC)c(O)c(OC)c(OC)c3C2=O)cc1N
inhibition of growth at 1 µM (KB [24]): 0%

COc1ccc(/C=C2\Oc3c(cc(OC)c(OC)c3OC)C2=O)c(O)c1O
Activity (HL-60 [9]): 17.2%
Activity (HL-60 [10]): 9.8%
viability at 0.1 µM (HL-60 [11]): 84.1%
Activity (HL-60 [12]): 28.2%
Activity (HL-60 [13]): 31.4%
Activity (HL-60 [15]): 52.5%
IC50 (HL-60 [29]): 100 µM
IC50 [27]: 8.6 µM
Activity (HL-60 [16]): 21.1%
viability at 0.1 µM (HL-60 [17]): 77.1%
Activity (HL-60 [18]): 23.7%
Activity (HL-60 [20]): 23.2%
Activity (HL-60 [21]): 1.9%
Activity (HL-60 [22]): 14%
Activity (HL-60 [23]): 12.9%
Ratio IC50 (Ovis aries [28]): 4
Activity (HL-60 [26]): 0.8%

COc1ccc(/C=C2\Oc3c(OC)c(OC)c(OC)c(OC)c3C2=O)cc1N
inhibition of growth at 1 µM (KB [24]): 0%

COc1ccc(/C=C2\Oc3c(OC)c(OC)c(OC)c(O)c3C2=O)cc1N
inhibition of growth at 1 µM (KB [24]): 0%

COc1cccc2c1C(=O)c1c(O)c3c(c(O)c1C2=O)C[C@@](O)(C(=O)CO)C[C@@H]3O[C@H]1C[C@H](N)[C@H](O)[C@H](C)O1 [DOXORUBICIN]
viability at 0.1 µM (HL-60 [11]): 81%
Activity (HL-60 [16]): 68%
viability at 0.1 µM (HL-60 [17]): 29.8%
Activity (HL-60 [21]): 0.9%
Activity (HL-60 [23]): 17.8%
Activity (HL-60 [26]): 1.9%

COc1ccc(-c2coc3c(OC)c(OC)c(OC)c(O)c3c2=O)cc1[N+](=O)[O-]
inhibition of growth at 1 µM (KB [24]): 18%

COc1ccc(/C=C2\Oc3c(cc(OC)c(OC)c3OC)C2=O)cc1[N+](=O)[O-]
inhibition of growth at 1 µM (KB [24]): 0%
inhibition (Ovis aries [25]): 12%

COc1ccc(-c2coc3c(OC)c(OC)c(OC)c(O)c3c2=O)cc1N
inhibition of growth at 1 µM (KB [24]): 0%

COc1ccc(/C=C2\Oc3c(cc(OC)c(OC)c3OC)C2=O)cc1O
Activity (HL-60 [9]): 18.2%
Activity (HL-60 [10]): 40.3%
viability at 0.1 µM (HL-60 [11]): 81.1%
Activity (HL-60 [12]): 25.6%
Activity (HL-60 [13]): 35.1%
IC50 (HL-60 [14]): 0.12 µM
Activity (HL-60 [15]): 24.7%
Activity (HL-60 [16]): 24.9%
viability at 0.1 µM (HL-60 [17]): 73.3%
Activity (HL-60 [18]): 20.6%
IC50 (KB [19]): 0.11 µM
Activity (HL-60 [20]): 21.1%
Activity (HL-60 [21]): 1.1%
Activity (HL-60 [22]): 14.4%
Activity (HL-60 [23]): 16.8%
inhibition of growth at 1 µM (KB [24]): 100%
inhibition (Ovis aries [25]): 21%
Activity (HL-60 [26]): 1.1%

COc1ccc(-c2cc(=O)c3c(O)c(OC)c(OC)c(OC)c3o2)cc1N
inhibition of growth at 1 µM (KB [24]): 96%

COc1ccc(C2COc3c(OC)c(OC)c(OC)c(O)c3C2=O)cc1N (configuration not stated)
inhibition of growth at 1 µM (KB [24]): 4%

COc1ccc(/C=C/C(=O)c2c(O)c(OC)c(OC)c(OC)c2OC)cc1N
inhibition of growth at 1 µM (KB [24]): 11%

From ChEMBL document CHEMBL1938313, “Influence of the skeleton on the cytotoxicity of flavonoids” (Bioorg Med Chem, 2012)
